From ChEMBL document CHEMBL1128719, “The synthesis, structure-activity, and structure-side effect relationships of a series of 8-alkoxy- and 5-amino-8-alkoxyquinolone antibacterial agents” (J Med Chem, 1995)
≈ marks a conversion by molar mass, not a printed value.

Assays:
[1] = tested on: Cutibacterium acnes; assay: In vitro antibacterial activity was tested for Propion acnes PA5-1; type: functional
How it was run: (§1)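 Microtitration (microdilution) MIC determination in μg/mL against a panel of Gram-positive, Gram-negative and anaerobic organisms. Values come from duplicate or triplicate experiments and are stated accurate to ±50%.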

[2] = tested on: Clostridium perfringens; assay: In vitro antibacterial activity against Clostridium perfringens CP 3-1; type: functional
[3] = species: Mus musculus; assay: (§2) Phototoxic skin reaction in depilated female CD-1 mice; type: toxicity, organism-based; details: in vivo
How it was run: (§3)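 Female CD-1 mice, depilated, given a single oral or subcutaneous dose. UVA (320–400 nm) exposure for 3 h, starting 1 h post-dose. Initial doses were 30, 100 and 300 mg/kg. PTD50 (dose giving phototoxic skin reaction in 50% of mice) derived by probit method. First day of positive reaction and no-effect dose taken from raw data.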

[4] = tested on: Clostridioides difficile; assay: (§4) In vitro antibacterial activity was tested for Clostridium diff CD1-1; type: functional
[5] = tested on: Bacteroides fragilis; assay: In vitro antibacterial activity against Bacteroides fragilis BFA; type: functional; how it was run: as §1
[6] = tested on: Peptoniphilus asaccharolyticus; assay: In vitro antibacterial activity was tested for Pepto asac PA 3-1; type: functional; how it was run: as §1
[7] = tested on: V79; assay: (§5) Clonogenic cytotoxicity against Chinese hamster V-79 cells; type: functional, cell-based; details: Cricetulus griseus
How it was run: (§6)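 Chinese hamster V-79 cells grown overnight, then exposed to drug 3 h at 37 °C; drug medium replaced with fresh medium, cells incubated 5 days and scored for colony formation. IC50 (μg/mL) taken as concentration inhibiting colony formation by 50% versus control.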

[8] = tested on: Pseudomonas aeruginosa; assay: In vitro antibacterial activity was tested for Pseudomonas aeruginosa UI-18; type: functional; how it was run: as §1
[9] = tested on: Escherichia coli; assay: In vitro antibacterial activity was tested for Escherichia coli Vogel; type: functional; how it was run: as §1
[10] = tested on: Streptococcus pyogenes; assay: In vitro antibacterial activity was tested for Streptococcus pyogenes C203; type: functional; how it was run: as §1
[11] = tested on: Providencia rettgeri; assay: In vitro antibacterial activity was tested for Providencia rettgeri H1771; type: functional; how it was run: as §1
[12] = tested on: Staphylococcus aureus; assay: In vitro antibacterial activity was tested for Staphylococcus aureus H228; type: functional; how it was run: as §1
[13] = tested on: Enterobacter cloacae; assay: In vitro antibacterial activity was tested for Enterobacter cloacae HA2646; type: functional
[14] = tested on: Enterococcus faecalis; assay: In vitro antibacterial activity was tested for Streptococcus faecalis MGH-2; type: functional; how it was run: as §1
[15] = tested on: Klebsiella pneumoniae; assay: In vitro antibacterial activity was tested for Klebsiella pneumoniae MGH-2; type: functional; how it was run: as §1
[16] = tested on: Escherichia coli; assay: In vitro antibacterial activity was tested for Escherichia coli H560; type: functional; how it was run: as §1
[17] = tested on: Staphylococcus aureus; assay: In vitro antibacterial activity was tested for Staphylococcus aureus UC-76; type: functional; how it was run: as §1
[18] = tested on: Streptococcus pneumoniae; assay: In vitro antibacterial activity was tested for Streptococcus pneumoniae SV-1; type: functional; how it was run: as §1
[19] = species: Mus musculus; assay: as §2; type: functional; how it was run: as §3
[20] = tested on: Clostridioides difficile; assay: as §4; type: functional; how it was run: as §1; remark: listed apart in the source
[21] = species: Mus musculus; assay: phototoxic skin reaction in depilated female CD-1 mice; type: functional
How it was run: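 Depilated female CD-1 mice given a single oral or subcutaneous dose; UVA (320–400 nm) exposure for 3 h starting 1 h post-dose. Initial doses 30, 100 and 300 mg/kg. PTD50 (dose giving phototoxic skin reaction in 50% of mice) calculated by probit method; first day of positive reaction and no-effect dose also taken from raw data.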

[22] = tested on: V79; assay: as §5; type: functional; details: Cricetulus griseus; how it was run: as §6

Structure (SMILES): C[C@@H]1CN(c2cc3c(cc2F)c(=O)c(C(=O)O)cn3C2CC2)C[C@H](C)N1
- MIC [1]: 0.8 µg/mL (≈ 2.23 µM)
- MIC [2]: 0.2 µg/mL (≈ 0.556 µM)
- PTD50 [3]: < 100 mg
- MIC [4]: 6.3 µg/mL (≈ 17.5 µM)
- MIC [5]: 1.6 µg/mL (≈ 4.45 µM)
- MIC [6]: 0.4 µg/mL (≈ 1.11 µM)
- IC50 [7]: > 500 µg/mL

Structure (SMILES): NCC1CCCN(c2c(F)cc3c(=O)c(C(=O)O)cn(C4CC4)c3c2F)C1 (stereo unspecified)
- MIC [8]: 0.4 µg/mL (≈ 1.06 µM)
- MIC [1]: 0.8 µg/mL (≈ 2.12 µM)
- MIC [9]: 0.05 µg/mL (≈ 0.132 µM)
- MIC [10]: 0.013 µg/mL (≈ 0.0344 µM)
- MIC [11]: 0.2 µg/mL (≈ 0.53 µM)
- MIC [2]: 0.2 µg/mL (≈ 0.53 µM)
- MIC [12]: 0.1 µg/mL (≈ 0.265 µM)
- MIC [4]: 0.8 µg/mL (≈ 2.12 µM)
- MIC [13]: 0.05 µg/mL (≈ 0.132 µM)
- MIC [5]: 1.6 µg/mL (≈ 4.24 µM)
- MIC [14]: 0.05 µg/mL (≈ 0.132 µM)
- MIC [15]: 0.2 µg/mL (≈ 0.53 µM)
- MIC [16]: 0.05 µg/mL (≈ 0.132 µM)
- MIC [17]: 0.2 µg/mL (≈ 0.53 µM)
- MIC [6]: 0.4 µg/mL (≈ 1.06 µM)
- MIC [18]: 0.013 µg/mL (≈ 0.0344 µM)
- IC50 [7]: 43 µg/mL (≈ 114 µM)

Structure (SMILES): NCC1CCCN(c2cc3c(cc2F)c(=O)c(C(=O)O)cn3C2CC2)C1 (stereo unspecified)
- MIC [8]: 3.1 µg/mL (≈ 8.63 µM)
- MIC [9]: 0.4 µg/mL (≈ 1.11 µM)
- MIC [10]: 0.05 µg/mL (≈ 0.139 µM)
- MIC [11]: 1.6 µg/mL (≈ 4.45 µM)
- MIC [12]: 0.8 µg/mL (≈ 2.23 µM)
- MIC [13]: 0.4 µg/mL (≈ 1.11 µM)
- MIC [14]: 0.2 µg/mL (≈ 0.556 µM)
- MIC [15]: 0.8 µg/mL (≈ 2.23 µM)
- MIC [16]: 0.4 µg/mL (≈ 1.11 µM)
- MIC [17]: 0.1 µg/mL (≈ 0.278 µM)
- MIC [18]: 0.1 µg/mL (≈ 0.278 µM)
- IC50 [7]: 220 µg/mL (≈ 612 µM)

Structure (SMILES): NCC1CCCN(c2c(F)cc3c(=O)c(C(=O)O)cn(C4CC4)c3c2Cl)C1 (stereo unspecified)
- MIC [8]: 1.6 µg/mL (≈ 4.06 µM)
- MIC [9]: 0.1 µg/mL (≈ 0.254 µM)
- MIC [10]: 0.003 µg/mL (≈ 0.00762 µM)
- MIC [11]: 0.2 µg/mL (≈ 0.508 µM)
- MIC [12]: 0.025 µg/mL (≈ 0.0635 µM)
- MIC [13]: 0.2 µg/mL (≈ 0.508 µM)
- MIC [14]: 0.05 µg/mL (≈ 0.127 µM)
- MIC [15]: 0.2 µg/mL (≈ 0.508 µM)
- MIC [16]: 0.05 µg/mL (≈ 0.127 µM)
- MIC [17]: 0.003 µg/mL (≈ 0.00762 µM)
- MIC [18]: 0.003 µg/mL (≈ 0.00762 µM)
- IC50 [7]: 17 µg/mL (≈ 43.2 µM)

Structure (SMILES): NC1CCN(c2c(F)cc3c(=O)c(C(=O)O)cn(C4CC4)c3c2F)C1 (stereo unspecified)
- MIC [8]: 0.1 µg/mL (≈ 0.286 µM)
- No effect dose [19]: 3 mg
- MIC [1]: 0.2 µg/mL (≈ 0.573 µM)
- MIC [9]: 0.013 µg/mL (≈ 0.0372 µM)
- MIC [10]: 0.05 µg/mL (≈ 0.143 µM)
- MIC [11]: 0.05 µg/mL (≈ 0.143 µM)
- MIC [2]: 0.05 µg/mL (≈ 0.143 µM)
- MIC [12]: 0.05 µg/mL (≈ 0.143 µM)
- MIC [20]: 0.4 µg/mL (≈ 1.15 µM)
- PTD50 [3]: 7.5 mg
- MIC [13]: 0.025 µg/mL (≈ 0.0716 µM)
- MIC [5]: 0.2 µg/mL (≈ 0.573 µM)
- MIC [14]: 0.05 µg/mL (≈ 0.143 µM)
- MIC [15]: 0.025 µg/mL (≈ 0.0716 µM)
- MIC [16]: 0.006 µg/mL (≈ 0.0172 µM)
- MIC [17]: 0.025 µg/mL (≈ 0.0716 µM)
- MIC [6]: 0.4 µg/mL (≈ 1.15 µM)
- MIC [18]: 0.05 µg/mL (≈ 0.143 µM)

Structure (SMILES): NC1CCN(c2nc3c(cc2F)c(=O)c(C(=O)O)cn3C2CC2)C1 (stereo unspecified)
- Photoxic reaction [21]: 100 mg
- MIC [1]: 0.2 µg/mL (≈ 0.602 µM)
- MIC [22]: 98 µg/mL (≈ 295 µM)
- MIC [2]: 0.1 µg/mL (≈ 0.301 µM)
- PTD50 [3]: > 100 mg
- MIC [4]: 6.3 µg/mL (≈ 19 µM)
- MIC [5]: 1.6 µg/mL (≈ 4.81 µM)
- MIC [6]: 0.8 µg/mL (≈ 2.41 µM)

Structure (SMILES): COc1c(N2CCCC(CN)C2)c(F)cc2c(=O)c(C(=O)O)cn(C3CC3)c12 (stereo unspecified)
- MIC [8]: 3.1 µg/mL (≈ 7.96 µM)
- MIC [22]: 22 µg/mL (≈ 56.5 µM)
- MIC [9]: 0.2 µg/mL (≈ 0.514 µM)
- MIC [10]: 0.006 µg/mL (≈ 0.0154 µM)
- MIC [11]: 0.8 µg/mL (≈ 2.05 µM)
- MIC [12]: 0.05 µg/mL (≈ 0.128 µM)
- MIC [13]: 0.2 µg/mL (≈ 0.514 µM)
- MIC [14]: 0.05 µg/mL (≈ 0.128 µM)
- MIC [15]: 0.4 µg/mL (≈ 1.03 µM)
- MIC [16]: 0.1 µg/mL (≈ 0.257 µM)
- MIC [17]: 0.006 µg/mL (≈ 0.0154 µM)
- MIC [18]: 0.006 µg/mL (≈ 0.0154 µM)

Structure (SMILES): COc1c(N2CCNC(C)C2)c(F)cc2c(=O)c(C(=O)O)cn(C3CC3)c12 (stereo unspecified) [GATIFLOXACIN]
- MIC [8]: 0.8 µg/mL (≈ 2.13 µM)
- MIC [1]: 0.4 µg/mL (≈ 1.07 µM)
- MIC [9]: 0.05 µg/mL (≈ 0.133 µM)
- MIC [10]: 0.1 µg/mL (≈ 0.266 µM)
- MIC [11]: 0.2 µg/mL (≈ 0.533 µM)
- MIC [2]: 0.4 µg/mL (≈ 1.07 µM)
- MIC [12]: 0.2 µg/mL (≈ 0.533 µM)
- MIC [4]: 1.6 µg/mL (≈ 4.26 µM)
- MIC [13]: 0.05 µg/mL (≈ 0.133 µM)
- MIC [5]: 0.4 µg/mL (≈ 1.07 µM)
- MIC [14]: 0.2 µg/mL (≈ 0.533 µM)
- MIC [15]: 0.1 µg/mL (≈ 0.266 µM)
- MIC [16]: 0.05 µg/mL (≈ 0.133 µM)
- MIC [17]: 0.05 µg/mL (≈ 0.133 µM)
- MIC [6]: 0.8 µg/mL (≈ 2.13 µM)
- MIC [18]: 0.1 µg/mL (≈ 0.266 µM)
- IC50 [7]: 85 µg/mL (≈ 226 µM)

Structure (SMILES): C[C@@H]1CN(c2c(F)c(N)c3c(=O)c(C(=O)O)cn(C4CC4)c3c2F)C[C@H](C)N1 [SPARFLOXACIN]
- No effect dose [19]: 18 mg
- MIC [1]: 0.4 µg/mL (≈ 1.02 µM)
- MIC [2]: 0.2 µg/mL (≈ 0.51 µM)
- PTD50 [3]: 28 mg
- MIC [4]: 6.3 µg/mL (≈ 16.1 µM)
- MIC [5]: 1.6 µg/mL (≈ 4.08 µM)
- MIC [6]: 0.4 µg/mL (≈ 1.02 µM)
- IC50 [7]: 370 µg/mL (≈ 943 µM)
